Assay results published in ChEMBL document CHEMBL4610021, “Synthesis and immunostimulatory activity of sugar-conjugated TLR7 ligands” (Bioorg Med Chem Lett, 2020).

Assays:
Format in all cases: cell-based
[1] = target: T1, Toll-like receptor 7 (Mus musculus, UniProt P58681); experiment: Agonist activity at TLR7 in mouse RAW264.7 cells assessed as immunostimulatory activity by measuring increase in TNFalpha secretion incubated for 18 hrs by ELISA
T1 sequence (P58681 whole entry): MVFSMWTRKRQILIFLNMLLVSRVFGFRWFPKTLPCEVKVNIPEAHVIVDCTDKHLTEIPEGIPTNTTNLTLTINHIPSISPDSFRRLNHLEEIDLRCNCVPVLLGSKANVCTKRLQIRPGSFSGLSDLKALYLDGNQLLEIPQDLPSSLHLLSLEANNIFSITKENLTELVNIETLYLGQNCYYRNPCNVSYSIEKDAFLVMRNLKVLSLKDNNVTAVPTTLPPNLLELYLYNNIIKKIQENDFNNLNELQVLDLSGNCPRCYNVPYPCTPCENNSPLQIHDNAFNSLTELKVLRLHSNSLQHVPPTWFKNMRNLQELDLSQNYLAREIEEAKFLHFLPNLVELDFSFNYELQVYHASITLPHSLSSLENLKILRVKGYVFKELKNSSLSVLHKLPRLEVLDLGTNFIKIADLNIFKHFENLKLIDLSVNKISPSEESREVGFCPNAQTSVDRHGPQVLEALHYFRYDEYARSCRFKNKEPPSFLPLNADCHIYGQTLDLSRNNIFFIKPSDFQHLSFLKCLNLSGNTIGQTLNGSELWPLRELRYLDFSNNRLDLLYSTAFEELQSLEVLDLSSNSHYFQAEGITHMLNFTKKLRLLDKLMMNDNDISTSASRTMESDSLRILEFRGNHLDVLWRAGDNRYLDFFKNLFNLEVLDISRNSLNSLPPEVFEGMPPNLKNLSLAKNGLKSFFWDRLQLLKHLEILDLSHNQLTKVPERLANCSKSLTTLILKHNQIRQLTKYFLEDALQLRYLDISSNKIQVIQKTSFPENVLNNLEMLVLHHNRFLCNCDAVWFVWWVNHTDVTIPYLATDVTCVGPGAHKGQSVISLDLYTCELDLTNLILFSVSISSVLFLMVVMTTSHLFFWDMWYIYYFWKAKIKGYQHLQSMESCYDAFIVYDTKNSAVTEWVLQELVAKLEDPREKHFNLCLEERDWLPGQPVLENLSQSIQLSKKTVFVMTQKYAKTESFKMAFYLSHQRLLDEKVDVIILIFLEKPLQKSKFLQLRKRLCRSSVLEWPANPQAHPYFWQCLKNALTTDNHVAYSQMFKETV
Method in brief: (§1)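 Murine RAW264.7 macrophages plated at 1×10^4 cells/well, incubated 18 h with serially diluted compound; 0.25% DMSO vehicle. TNF-α in culture supernatant measured by ELISA. EC50 calculated by curve fitting; Emax as % of unconjugated reference ligand. Means ± SD of triplicate, representative of three independent experiments.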

[2] = target: T2, Toll-like receptor 7 (Mus musculus) (UniProt P58681); experiment: Agonist activity at TLR7 in mouse RAW264.7 cells assessed as immunostimulatory activity by measuring increase in TNFalpha secretion incubated for 18 hrs by ELISA relative to 1V209; method in brief: as §1
T2 sequence (whole entry): T1 sequence (P58681 whole entry)

[3] = target: T1, Toll-like receptor 7; experiment: Agonist activity at TLR7 in mouse BMDC cells assessed as immunostimulatory activity by measuring increase in IL6 secretion incubated for 18 hrs by ELISA
Method in brief: (§2)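 Primary murine bone marrow-derived dendritic cells plated at 1×10^5 cells/well and exposed to serially diluted compound; 0.25% DMSO vehicle. IL-6 in supernatant measured by ELISA. EC50 calculated by curve fitting; Emax expressed as % relative to the unconjugated reference ligand. Means ± SD of triplicate, representative of three independent experiments.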

[4] = target: T3, Toll-like receptor 7 (Homo sapiens) (UniProt Q9NYK1); experiment: Agonist activity at TLR7 in human PBMC cells assessed as immunostimulatory activity by measuring fold increase in TNFalpha secretion at 10 uM incubated for 18 hrs by ELISA relative to 1V209
T3 sequence (whole entry): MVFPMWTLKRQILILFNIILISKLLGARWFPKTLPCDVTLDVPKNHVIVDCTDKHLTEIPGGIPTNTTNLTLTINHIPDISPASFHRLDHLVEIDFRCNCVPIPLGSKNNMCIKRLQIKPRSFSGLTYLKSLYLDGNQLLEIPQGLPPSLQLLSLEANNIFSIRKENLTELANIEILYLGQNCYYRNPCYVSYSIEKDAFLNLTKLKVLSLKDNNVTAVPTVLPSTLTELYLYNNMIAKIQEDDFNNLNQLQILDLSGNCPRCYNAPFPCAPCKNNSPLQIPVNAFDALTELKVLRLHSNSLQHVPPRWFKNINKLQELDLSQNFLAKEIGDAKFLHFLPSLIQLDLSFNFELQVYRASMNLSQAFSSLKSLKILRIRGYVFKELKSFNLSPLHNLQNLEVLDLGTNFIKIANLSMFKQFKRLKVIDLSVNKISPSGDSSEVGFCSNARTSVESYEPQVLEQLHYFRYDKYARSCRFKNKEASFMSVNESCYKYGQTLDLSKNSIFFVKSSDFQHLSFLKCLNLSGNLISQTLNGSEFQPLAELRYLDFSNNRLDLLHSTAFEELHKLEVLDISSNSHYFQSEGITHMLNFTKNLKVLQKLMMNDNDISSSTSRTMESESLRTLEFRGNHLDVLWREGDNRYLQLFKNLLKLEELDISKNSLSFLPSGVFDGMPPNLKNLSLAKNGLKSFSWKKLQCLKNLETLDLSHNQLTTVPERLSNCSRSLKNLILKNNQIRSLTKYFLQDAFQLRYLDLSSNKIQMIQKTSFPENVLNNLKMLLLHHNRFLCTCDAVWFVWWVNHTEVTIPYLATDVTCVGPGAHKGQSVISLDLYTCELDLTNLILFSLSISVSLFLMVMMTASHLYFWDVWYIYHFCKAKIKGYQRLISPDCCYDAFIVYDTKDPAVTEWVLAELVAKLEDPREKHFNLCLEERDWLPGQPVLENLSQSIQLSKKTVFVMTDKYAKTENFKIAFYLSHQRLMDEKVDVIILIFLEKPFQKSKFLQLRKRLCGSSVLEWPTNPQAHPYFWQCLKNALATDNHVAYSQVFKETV
Method in brief: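 Human PBMC plated at 2×10^5 cells/well, exposed 18 h to 10 μM compound; 0.25% DMSO vehicle control. Cytokine in culture supernatant quantified by ELISA. Means ± SD of triplicate, representative of three independent experiments; one-way ANOVA with Dunnett's multiple comparisons test.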

[5] = target: T2, Toll-like receptor 7 (Mus musculus); experiment: Agonist activity at TLR7 in mouse BMDC cells assessed as immunostimulatory activity by measuring increase in IL6 secretion incubated for 18 hrs by ELISA relative to 1V209; method in brief: as §2
[6] = target: T1, Toll-like receptor 7; experiment: Agonist activity at TLR7 in mouse RAW264.7 cells assessed as immunostimulatory activity by measuring increase in TNFalpha secretion incubated for 6 hrs in absence of actin polymerization inhibitor cytochalasin D by ELISA
Method in brief: (§3)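 RAW264.7 cells seeded at 1.5×10^4 cells/well, pre-incubated with or without 1 μM cytochalasin D, then exposed 6 h to serially diluted compound. TNF-α and IL-6 in supernatants determined by ELISA. Means ± SD of triplicate, representative of three independent experiments.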

[7] = target: T1, Toll-like receptor 7; experiment: Agonist activity at TLR7 in mouse RAW264.7 cells assessed as immunostimulatory activity by measuring increase in TNFalpha secretion preincubated with actin polymerization inhibitor cytochalasin D followed by incubation with compound for 6 hrs by ELISA; method in brief: as §3

Structure (SMILES) | EC50 [1] | Emax [2] | EC50 [3] | fold change (FC) [4] | Emax [5] | EC50 [6] | EC50 [7]
COCCOc1nc(N)c2nc(O)n(Cc3ccc(C(=O)NC[C@H]4O[C@@H]5O[C@H]6[C@H](O)[C@@H](O)[C@@H](O[C@H]7[C@H](O)[C@@H](O)[C@@H](O[C@H]8[C@H](O)[C@@H](O)[C@@H](O[C@H]9[C@H](O)[C@@H](O)[C@@H](O[C@H]%10[C@H](O)[C@@H](O)[C@@H](O[C@H]4[C@H](O)[C@H]5O)O[C@@H]%10CO)O[C@@H]9CO)O[C@@H]8CO)O[C@@H]7CO)O[C@@H]6CO)cc3)c2n1 | 128 nM | 126% | 71 nM | – | 127% | – | –
COCCOc1nc(N)c2nc(O)n(Cc3ccc(C(=O)NC[C@H]4O[C@@H]5O[C@H]6[C@H](O)[C@@H](O)[C@@H](O[C@H]7[C@H](O)[C@@H](O)[C@@H](O[C@H]8[C@H](O)[C@@H](O)[C@@H](O[C@H]9[C@H](O)[C@@H](O)[C@@H](O[C@H]%10[C@H](O)[C@@H](O)[C@@H](O[C@H]%11[C@H](O)[C@@H](O)[C@@H](O[C@H]%12[C@H](O)[C@@H](O)[C@@H](O[C@H]4[C@H](O)[C@H]5O)O[C@@H]%12CO)O[C@@H]%11CO)O[C@@H]%10CO)O[C@@H]9CO)O[C@@H]8CO)O[C@@H]7CO)O[C@@H]6CO)cc3)c2n1 | 132 nM | 97% | 108 nM | – | 130% | – | –
COCCOc1nc(N)c2nc(O)n(Cc3ccc(C(=O)NC4O[C@H](CO)[C@@H](O[C@@H]5O[C@H](CO)[C@H](O)[C@H](O)[C@H]5O)[C@H](O)[C@H]4O)cc3)c2n1 (stereo partly specified) | 80 nM | 177% | 110 nM | – | 142% | – | –
COCCOc1nc(N)c2nc(O)n(Cc3ccc(C(=O)N[C@H]4[C@H](O)[C@H]5O[C@H]6[C@H](O)[C@@H](O)[C@@H](O[C@H]7[C@H](O)[C@@H](O)[C@@H](O[C@H]8[C@H](O)[C@@H](O)[C@@H](O[C@H]9[C@H](O)[C@@H](O)[C@@H](O[C@H]%10[C@H](O)[C@@H](O)[C@@H](O[C@H]%11[C@H](O)[C@@H](O)[C@@H](O[C@H]%12[C@H](O)[C@@H](O)[C@@H](O[C@@H]4[C@@H](CO)O5)O[C@@H]%12CO)O[C@@H]%11CO)O[C@@H]%10CO)O[C@@H]9CO)O[C@@H]8CO)O[C@@H]7CO)O[C@@H]6CO)cc3)c2n1 | 107 nM | 113% | 56 nM | – | 109% | – | –
COCCOc1nc(N)c2nc(O)n(Cc3ccc(C(=O)NC4O[C@H](CO)[C@@H](O[C@H]5O[C@H](CO)[C@@H](O)[C@H](O)[C@H]5O)[C@H](O)[C@H]4O)cc3)c2n1 (stereo partly specified) | 136 nM | 157% | 99 nM | 2 | 159% | 277 nM | 585 nM
COCCOc1nc(N)c2nc(O)n(Cc3ccc(C(=O)NC[C@H]4O[C@@H]5O[C@H]6[C@H](O)[C@@H](O)[C@@H](O[C@H]7[C@H](O)[C@@H](O)[C@@H](O[C@H]8[C@H](O)[C@@H](O)[C@@H](O[C@H]9[C@H](O)[C@@H](O)[C@@H](O[C@H]%10[C@H](O)[C@@H](O)[C@@H](O[C@H]%11[C@H](O)[C@@H](O)[C@@H](O[C@H]4[C@H](O)[C@H]5O)O[C@@H]%11CO)O[C@@H]%10CO)O[C@@H]9CO)O[C@@H]8CO)O[C@@H]7CO)O[C@@H]6CO)cc3)c2n1 | 287 nM | 135% | 153 nM | – | 127% | – | –
COCCOc1nc(N)c2[nH]c(=O)n(Cc3ccc(C(=O)O)cc3)c2n1 | 252 nM | 100% | 434 nM | – | 100% | 2150 nM | 2110 nM

Second part, the compound after the results:

EC50 [1] | Emax [2] | EC50 [3] | fold change (FC) [4] | Emax [5] | EC50 [6] | EC50 [7] | Structure (SMILES)
234 nM | 103% | 239 nM | 2 | 139% | – | – | COCCOc1nc(N)c2nc(O)n(Cc3ccc(C(=O)N[C@H]4C(O)O[C@H](CO)[C@@H](O)[C@@H]4O)cc3)c2n1 (stereo partly specified)
153 nM | 83% | 210 nM | – | 139% | – | – | COCCOc1nc(N)c2nc(O)n(Cc3ccc(C(=O)N[C@H]4C(O)O[C@H](CO)[C@H](O)[C@@H]4O)cc3)c2n1 (stereo partly specified)
316 nM | 115% | 258 nM | – | 118% | – | – | COCCOc1nc(N)c2nc(O)n(Cc3ccc(C(=O)NC4O[C@H](CO)[C@H](O)[C@H](O)[C@H]4O)cc3)c2n1 (stereo partly specified)
252 nM | 121% | 303 nM | – | 116% | – | – | COCCOc1nc(N)c2nc(O)n(Cc3ccc(C(=O)NC4O[C@H](CO)[C@@H](O)[C@H](O)[C@@H]4O)cc3)c2n1 (stereo partly specified)
230 nM | 87% | 198 nM | – | 118% | 490 nM | 909 nM | COCCOc1nc(N)c2nc(O)n(Cc3ccc(C(=O)NC4O[C@H](CO)[C@@H](O)[C@H](O)[C@H]4O)cc3)c2n1 (stereo partly specified)
